Assay outcomes as filed in PubChem BioAssay.
HKDC1 inh – inhibitors of human hexokinase HKDC1; Q2TB90; recombinant HKDC1, G6PDH/diaphorase resazurin coupled fluorescence; inhibition, % at 20 µM; 340,000 compounds, 0.16% hits;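 active means inhibition above about 35% when tested at 20 µM, limit read from the data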;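 further: plate controls were DMSO wells with enzyme for no effect and DMSO wells lacking enzyme for full effect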
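Material: recombinant HKDC1 hexokinase; Amount: HKDC1 at 5 µg/mL; Medium: Tris pH 8.0 buffer with MgCl2, Tween-20, BSA, BME; Schedule: 90 min reaction incubation at room temperature, dark; Technique: coupled resazurin fluorescence, excitation 525 nm, emission 613 nm.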
Scp1 inh – Scp-1 (human) phosphatase inhibition; Q9GZU7; Recombinant Scp1, phosphopeptide, malachite green phosphate absorbance; inhibition, % at 20 µM; 340,000 compounds, 0.88% hits; AID 493091;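 active means inhibition above about 50% at 20 µM, limit read from the data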;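 further: plate controls were DMSO wells with enzyme for no effect and wells lacking enzyme for full effect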
Target sequence (Q9GZU7 76-261 limits assumed): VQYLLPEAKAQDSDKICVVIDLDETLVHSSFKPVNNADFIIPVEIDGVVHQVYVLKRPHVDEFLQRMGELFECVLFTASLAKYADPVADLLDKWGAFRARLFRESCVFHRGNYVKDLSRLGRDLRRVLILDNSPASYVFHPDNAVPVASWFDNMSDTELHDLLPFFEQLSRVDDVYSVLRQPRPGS
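Assay system: SCP-1 catalytic fragment, aa 76-261 | Buffer or medium: Tris acetate buffer pH 5.5 with MgCl2 and Tween-20 | Compound: One concentration, 20 µM, with 1.0% DMSO | Also added: Phospho 17-mer peptide substrate | Signal: Absorbance at 630 nm | Incubation: 45 min enzyme reaction at room temperature | Measure: % inhibition of SCP-1 phosphate liberation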
LMPTP inh – blocks human LMPTP phosphatase. P24666. recombinant LMPTP-A, OMFP fluorogenic substrate, fluorescence intensity. inhibition, % at 20 µM. 360,000 compounds, 0.22% hits. AID 651560;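 active means compounds that cut the enzyme signal by at least half of the control window in the single-dose screen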;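 further: plate controls were DMSO wells with enzyme plus substrate for no effect and substrate without enzyme for full effect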
Target sequence (P24666 whole entry, looked up): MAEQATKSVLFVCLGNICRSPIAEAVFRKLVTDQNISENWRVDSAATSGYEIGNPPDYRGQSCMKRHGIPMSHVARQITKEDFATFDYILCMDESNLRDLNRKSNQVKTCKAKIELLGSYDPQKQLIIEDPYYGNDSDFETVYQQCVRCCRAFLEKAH
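Test system – LMPTP-A phosphatase enzyme · Quantity – 0.625 nM LMPTP-A final · Reagent – OMFP substrate, 400 µM final · Dosing – one test concentration per compound, 20 µM, with 3% DMSO overall · Timing – 50 min enzyme reaction at room temperature, protected from light · Detection – fluorescence intensity · Controls – substrate-only low control, DMSO enzyme-plus-substrate high control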
STEP block – inhibitors of human striatal-enriched phosphatase STEP; recombinant STEP, OMFP fluorogenic substrate, fluorescence; inhibition, % at 20 µM; 360,000 compounds, 0.25% hits;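 active means inhibition at 20 µM, scaled per plate between control wells, above about 37%, limit read from the data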;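 further: 0% = DMSO with enzyme and substrate and 100% = substrate only without enzyme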
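Assay system: isolated STEP enzyme / Timing: 20 min at room temperature, dark / Doses: 20 µM, 1% DMSO / Technique: fluorescence intensity, excitation 480 nm, emission 540 nm / Reagent: fluorogenic phosphatase substrate OMFP at 25 µM final / Measure: percent inhibition scaled to no-enzyme and uninhibited-enzyme controls, plate-pattern corrected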
SUMO1 PPI mod – alters human SUMO1 binding to SIM partners. P63165. SUMO1 binding to a labelled peptide, TR-FRET, 1 h. inhibition, % at 20 µM. 360,000 compounds, 0.33% hits. AID 602429; in the data active means inhibition above about 37%
Target sequence (P63165 whole entry, looked up): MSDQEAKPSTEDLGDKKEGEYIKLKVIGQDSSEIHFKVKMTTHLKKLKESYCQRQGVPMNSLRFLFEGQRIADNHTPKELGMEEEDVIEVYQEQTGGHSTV
DNMT1 block – blocks human DNA methyltransferase DNMT1. DNMT1 molecular beacon, Hinp1I cleavage, fluorescence. 360,000 compounds, 0.83% hits. AID 588458. inhibition (reported as % activation of signal), % at 10 µM; in the data active means inhibition above about 50%
Scp1 confirm – confirmation of human Scp-1 phosphatase inhibitors. shares compounds with Scp1 inh. recombinant SCP-1 catalytic domain, phosphate release, malachite green absorbance. inhibition, % at 20 µM. 2,500 compounds, 61% hits;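 further: plate controls were DMSO with enzyme for no effect and buffer wells lacking enzyme for full effect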
Scp-1 MG ctr – counter-screen for Scp-1 inhibitors: colorimetric interference; shares compounds with Scp1 inh; Colorimetric interference counterscreen, malachite green absorbance 630 nm; apparent inhibition (interference), % at 20 µM; 2,500 tested, under 10 active;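 further: compounds added after enzyme reaction finished so only phosphate colour detection is probed; plate controls were DMSO wells with completed Scp-1 reaction for no effect and substrate wells lacking enzyme for full effect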
Scp-1 Tm shift – Scp-1 (human) binding by thermal shift; shares compounds with Scp1 inh; 1,500 compounds, 25% hits; thermal shift relative to vanadate control, % at 40 µM; Recombinant SCP1, Sypro Orange thermal shift Tm;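 active means substances whose mean melting-temperature shift, as a percentage of the reference inhibitor's shift, reaches about 5.3%, limit read from the data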;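 further: 0% = Tm of DMSO wells and 100% = Tm with sodium orthovanadate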
* marks the source's active call; other numbers are inactive results. A selection: hits, their analogues and other compounds. The true share with any hit is near 1.8%.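 How the source made its calls, unless noted: active means inhibition of at least 30% at 20 µM; inactive means the rest.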

`CSCCC(c1nnnn1C(C)(C)C)N1CCN(C/C=C/c2ccccc2)CC1` (stereo not drawn) gave LMPTP inh 0, STEP block 1, SUMO1 PPI mod 0 and DNMT1 block -2.
For O=C(COC(=O)c1ccco1)NCc1ccco1 the results were HKDC1 inh -1, Scp1 inh 0, LMPTP inh -1, STEP block -3, SUMO1 PPI mod 1 and DNMT1 block 0.
COc1ccccc1NC(=O)c1ccc2c(c1)CCN2S(C)(=O)=O was read as HKDC1 inh -6, Scp1 inh -12, LMPTP inh 1, STEP block -3, SUMO1 PPI mod 5 and DNMT1 block -1.
COc1cccc(OCCOc2ccc(/C=C3\C(=N)N4N=C(S(C)(=O)=O)SC4=NC3=O)cc2OC)c1 was read as HKDC1 inh 5, Scp1 inh 42, LMPTP inh 3, STEP block 2, SUMO1 PPI mod 7 and DNMT1 block -14.
Screening Cc1ccc(NC(=O)CN2C(=O)S/C(=C\c3cc(C)n(-c4ccc(C(=O)O)cc4)c3C)C2=O)cc1 returned HKDC1 inh 8, Scp1 inh -9, LMPTP inh 3, STEP block 4, SUMO1 PPI mod -6 and DNMT1 block -10.
Screening COC(=O)c1ccc(CS(=O)(=O)c2ccc(C)cc2)o1 returned HKDC1 inh -4, Scp1 inh 34, LMPTP inh -2, STEP block -1, SUMO1 PPI mod -3 and DNMT1 block 18.
`Cn1nc(-c2ccccc2)nc1-c1ccccc1` gave HKDC1 inh -9, Scp1 inh -3, LMPTP inh -1, STEP block -2, SUMO1 PPI mod 0 and DNMT1 block 2.
`O=C(CCN1C(=O)/C(=C/c2ccc3c(c2)OCO3)SC1=S)Nc1ccc(C(=O)O)cc1` gave HKDC1 inh 11, Scp1 inh 84*, LMPTP inh 92*, STEP block 18, SUMO1 PPI mod 4, DNMT1 block 5, Scp1 confirm 71*, Scp-1 MG ctr -11 and Scp-1 Tm shift 8.7*.
`CCNC(=O)C1(C)CCCN(Cc2csc3ccccc23)C1` (stereo not drawn) gave LMPTP inh 0, STEP block 0, SUMO1 PPI mod -3 and DNMT1 block -1.
For COc1ccc(-n2c(C)cc(/C=C/c3nc(O)c([N+](=O)[O-])c(=O)[nH]3)c2C)cc1 the results were HKDC1 inh 0, Scp1 inh 66*, LMPTP inh 16, STEP block 3, SUMO1 PPI mod 9, DNMT1 block 44, Scp1 confirm 59*, Scp-1 MG ctr -18 and Scp-1 Tm shift 5.
For CCNc1nc(NCC)n2c(SCC(=O)Nc3ccc(F)cc3)nnc2n1 the results were HKDC1 inh 5, Scp1 inh 54*, LMPTP inh 0, STEP block 7, SUMO1 PPI mod 11, DNMT1 block 55*, Scp1 confirm 55*, Scp-1 MG ctr -7 and Scp-1 Tm shift -20.
Screening Clc1ccc(Cn2c(/C=C/c3ccco3)nc3ccccc32)cc1 returned HKDC1 inh 0, Scp1 inh 0, LMPTP inh 9, STEP block 0, SUMO1 PPI mod -1 and DNMT1 block 35.
For CC(C)(C)OC(=O)[C@H](Cc1ccccc1)NC(=O)c1nc[nH]c1C(=O)NC1CCN(C(=O)OC(C)(C)C)CC1 the results were HKDC1 inh 0, Scp1 inh -8, LMPTP inh 2, STEP block -2, SUMO1 PPI mod -3 and DNMT1 block -8.
O=C(Cc1ccc(Cl)cc1)Nc1ccc(-c2nnc(-c3ccco3)o2)cc1 was read as HKDC1 inh 1, Scp1 inh -6, LMPTP inh 12, STEP block -4, SUMO1 PPI mod 7 and DNMT1 block 22.
`Cc1cc(C)nc(SCC(=O)NNS(=O)(=O)c2ccc(C#N)cc2)n1` gave HKDC1 inh 5, Scp1 inh 54*, LMPTP inh -1, STEP block 1, SUMO1 PPI mod 15, DNMT1 block 16, Scp1 confirm 62*, Scp-1 MG ctr 3 and Scp-1 Tm shift -4.
`CC12CCC(C[N+](C)(C)C1)C2(C)C` (stereo not drawn) gave HKDC1 inh -2, Scp1 inh 86*, LMPTP inh -1, STEP block 0, SUMO1 PPI mod -3, DNMT1 block 1, Scp1 confirm 96*, Scp-1 MG ctr -5 and Scp-1 Tm shift -5.
Screening Cc1ccc(-c2cc(C(=O)N3CCN(c4ccc(F)cc4)CC3)c3ccccc3n2)o1 returned HKDC1 inh 9, Scp1 inh 53*, LMPTP inh 2, STEP block 2, SUMO1 PPI mod -4, DNMT1 block 19, Scp1 confirm 29 and Scp-1 MG ctr -17.
For Cc1cccc(CNS(=O)(=O)c2csc(C(N)=O)c2)c1 the results were HKDC1 inh -4, Scp1 inh -11, LMPTP inh -2, STEP block -5, SUMO1 PPI mod 8, DNMT1 block 1, Scp1 confirm -9 and Scp-1 MG ctr -12.
`Cc1cccc(C)c1NC(=S)N1CCC(N(C)CC2CCCO2)CC1` (stereo not drawn) gave HKDC1 inh 2, Scp1 inh -3, LMPTP inh -4, STEP block 3, SUMO1 PPI mod 2 and DNMT1 block -1.
Screening CS(=O)(=O)NCCSCc1ccco1 returned HKDC1 inh 4, Scp1 inh 98*, LMPTP inh 0, STEP block -2, SUMO1 PPI mod 0, DNMT1 block 13, Scp1 confirm 64*, Scp-1 MG ctr -15 and Scp-1 Tm shift -5.
Screening O=[N+]([O-])c1ccc(Sc2cccc3cccnc23)cc1 returned HKDC1 inh 14, Scp1 inh -3, LMPTP inh 0, STEP block 2, SUMO1 PPI mod -29 and DNMT1 block -3.
Screening N#C/C(=C/c1ccc(OCc2ccc(C(=O)O)cc2)cc1)C(=O)Nc1ccccc1 returned HKDC1 inh 7, Scp1 inh 71*, LMPTP inh 2, STEP block 3, SUMO1 PPI mod -15, DNMT1 block 1, Scp1 confirm 82*, Scp-1 MG ctr -7 and Scp-1 Tm shift -9.
